# Assay results published in PMC7944986 (Journal for Immunotherapy of Cancer, 2021).
# “Also recorded” adds a separate entry of the source.
# How the values were obtained:
# Type in all cases: in vivo, human
# [1] = Steady-state galunisertib plasma pharmacokinetics; details: for AUC / Cmax: human, plasma, oral, geometric mean (CV %), steady state; for AUC: AUC(0-tau)
# [2] = system: patients with recurrent or refractory metastatic pancreatic cancer; test: Dose finding, modified 3+3; details: co-administered with durvalumab 1500 mg Q4W; days 1–14 of a 28-day cycle
# In short: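 Oral galunisertib was given on days 1–14 in escalating cohorts of 50 mg once daily, then 50, 80 or 150 mg twice daily, with durvalumab infused IV over 60 min. Cohorts of three expanded to six after one DLT in cycle 1 (28 days). DLT criteria: grade 4 haematological AE, febrile neutropenia, grade 3–4 irAE or non-haematological AE, <75% planned dose, or >2-week delay. MTD: DLT in <2 of six; otherwise RP2D = maximum study dose.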
# [3] = Durvalumab immunogenicity; details: durvalumab 1500 mg Q4W in combination with galunisertib
compound,measurement,setting,value
"Cc1cccc(-c2nn3c(c2-c2ccnc4ccc(C(N)=O)cc24)CCC3)n1 [Galunisertib, galunisertib]",Time to maximum plasma concentration (mean concentration versus time profiles),"[1]; galunisertib 50, 80, and 150 mg two times per day",≤ 4 h
same,AUC,"[1]; tau=12 hours, galunisertib 50 mg two times per day + durvalumab 1500 mg Q4W",813 ng·h/mL
same,AUC,"[1]; tau=12 hours, galunisertib 80 mg two times per day + durvalumab 1500 mg Q4W",3150 ng·h/mL
same,AUC,"[1]; tau=12 hours, galunisertib 150 mg two times per day + durvalumab 1500 mg Q4W",6120 ng·h/mL
same,AUC,"[1]; tau=24 hours, galunisertib 50 mg one time per day + durvalumab 1500 mg Q4W",1630 ng·h/mL
same,Cmax,[1]; galunisertib 50 mg one time per day + durvalumab 1500 mg Q4W,424 ng/mL
same,Cmax,[1]; galunisertib 80 mg two times per day + durvalumab 1500 mg Q4W,612 ng/mL
same,Cmax,[1]; galunisertib 150 mg two times per day + durvalumab 1500 mg Q4W,1070 ng/mL
same,Recommended phase II dose (RP2D) of galunisertib,[2],150 mg two times per day
durvalumab,Anti-drug antibodies against durvalumab,[3],No anti-drug antibodies against durvalumab were detected; also recorded: immunogenicity was not observed
